# Reference: ChEMBL document CHEMBL4808175 (J Med Chem, 2021)
# pIC50: −log10 of the molar value. Activity calls are given as the source filed them. The rule behind the calls is not given here.
# Columns and labels:
# [1] = Half life in C57BL/6N mouse at 150 mg/kg, po administered as single dose measured up to 8 hrs by LC-MS/MS analysis; assay type: ADME, organism-based; conditions: in vivo
# [2] = target: Cone cGMP-specific 3',5'-cyclic phosphodiesterase subunit alpha' (Homo sapiens, UniProt P51160); assay: Inhibition of recombinant full length GST-tagged PDE6C (unknown origin) expressed in baculovirus infected Sf9 insect cells at 15 uM using TAMRA-cGMP as substrate incubated for 1.5 hrs by IMAP-FP assay relative to control
# In short: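 PDE6 activity measured at a single 15 μM compound concentration with TAMRA-cGMP substrate. Incubated 1.5 h at 30 °C and read by IMAP fluorescence polarization; percent inhibition relative to control.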
# [3] = target: T1, Dual specificity calcium/calmodulin-dependent 3',5'-cyclic nucleotide phosphodiesterase 1A (Homo sapiens, UniProt P54750); assay: Inhibition of recombinant full length GST-tagged PDE1A (unknown origin) expressed in baculovirus infected Sf9 insect cells using FAM-cAMP as substrate incubated for 1.5 hrs by IMAP-FP assay
# In short: (§1)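 PDE enzymes incubated with compound or vehicle and 50 nM TAMRA-cGMP or FAM-cAMP substrate for 1.5 h at 30 °C. Activity read by IMAP fluorescence polarization. IC50 from 10 concentrations, at least two replicates each, fitted by four-parameter logistic. Dose–response repeated at least twice; mean of at least two experiments.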
# [4] = target: T2, cGMP-specific 3',5'-cyclic phosphodiesterase (Homo sapiens, UniProt O76074); assay: Competitive inhibition of recombinant 6His-tagged PDE5A1 catalytic domain (unknown origin) expressed in Escherichia coli assessed as increase in apparent Km up to 40 nM using varying levels TAMRA-cGMP or FAM-cAMP as substrate; conditions: dose nM <=40
# [5] = Protein binding in human plasma assessed as bound fraction by HPLC-MS/MS analysis; assay type: ADME, cell-free; conditions: read-out: PPB (converted)
# In short: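 Human plasma spiked with compound at 10 μM, 1% DMSO final. Dialyzed against PBS pH 7.4 for 4 h at 37 °C. Both compartments diluted, acetonitrile-precipitated and quantified by HPLC-MS/MS. An undialyzed spiked control served for recovery; duplicates.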
# [6] = target: cGMP-inhibited 3',5'-cyclic phosphodiesterase 3A (Homo sapiens, UniProt Q14432); assay: Inhibition of recombinant GST-tagged PDE3A (669 to end residues) (unknown origin) expressed in baculovirus infected Sf9 insect cells using TAMRA-cGMP as substrate incubated for 1.5 hrs by IMAP-FP assay; in short: as §1
# [7] = target: T1, Dual specificity calcium/calmodulin-dependent 3',5'-cyclic nucleotide phosphodiesterase 1A; assay: Inhibition of recombinant full length GST-tagged PDE1A (unknown origin) expressed in baculovirus infected Sf9 insect cells using TAMRA-cGMP as substrate incubated for 1.5 hrs by IMAP-FP assay; in short: as §1
# [8] = Observed clearance in C57BL/6N mouse at 150 mg/kg, po administered as single dose measured up to 8 hrs by LC-MS/MS analysis; assay type: ADME, organism-based; conditions: in vivo
# [9] = AUC (0 to 8 hrs) in C57BL/6N mouse at 150 mg/kg, po administered as single dose measured up to 8 hrs by LC-MS/MS analysis; assay type: ADME, organism-based; parameters: route oral, dose 150 mg/kg, time <=8; conditions: in vivo
# [10] = Observed AUC (0 to infinity) in C57BL/6N mouse at 150 mg/kg, po administered as single dose measured up to 8 hrs by LC-MS/MS analysis; assay type: ADME, organism-based; parameters: route oral, dose 150 mg/kg, time <=8; conditions: in vivo
# [11] = Toxicity in athymic nude-Foxn1nu mouse assessed as body weight loss at 50 to 150 mg/kg, po bid measured immediately relative to control; assay type: organism-based; conditions: in vivo, dose 50-150 mg/kg
# In short: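 Female athymic nude-Foxn1nu mice, 8–9 weeks, 18–24 g, n=4 per group. Oral gavage at 50, 100 or 150 mg/kg twice daily, or vehicle, for 28 days. Formulation ethanol/water/Maalox (7:3:90, v/v/v). Toxicity signs monitored daily. Body weight recorded daily in week 1, then twice weekly, as percent change from starting weight.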
# [12] = target: T2, cGMP-specific 3',5'-cyclic phosphodiesterase; assay: Inhibition of recombinant full length GST-tagged PDE5A1 (unknown origin) expressed in baculovirus infected Sf9 insect cells using TAMRA-cGMP as substrate incubated for 1.5 hrs by IMAP-FP assay
# T1 sequence (P54750 whole entry): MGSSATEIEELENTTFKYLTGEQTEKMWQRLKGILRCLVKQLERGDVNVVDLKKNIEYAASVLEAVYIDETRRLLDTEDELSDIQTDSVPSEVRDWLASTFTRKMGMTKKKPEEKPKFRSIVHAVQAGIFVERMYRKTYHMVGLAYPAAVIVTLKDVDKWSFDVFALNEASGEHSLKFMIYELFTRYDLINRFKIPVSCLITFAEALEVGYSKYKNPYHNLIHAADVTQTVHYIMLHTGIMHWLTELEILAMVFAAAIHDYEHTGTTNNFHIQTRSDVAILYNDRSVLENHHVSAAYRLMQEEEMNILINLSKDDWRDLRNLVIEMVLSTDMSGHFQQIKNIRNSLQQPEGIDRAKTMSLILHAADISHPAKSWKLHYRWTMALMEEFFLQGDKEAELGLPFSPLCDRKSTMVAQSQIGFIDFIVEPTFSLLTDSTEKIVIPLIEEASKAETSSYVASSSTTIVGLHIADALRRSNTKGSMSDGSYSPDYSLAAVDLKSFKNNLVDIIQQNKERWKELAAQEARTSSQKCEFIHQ
# Cone cGMP-specific 3',5'-cyclic phosphodiesterase subunit alpha', sequence (P51160 whole entry): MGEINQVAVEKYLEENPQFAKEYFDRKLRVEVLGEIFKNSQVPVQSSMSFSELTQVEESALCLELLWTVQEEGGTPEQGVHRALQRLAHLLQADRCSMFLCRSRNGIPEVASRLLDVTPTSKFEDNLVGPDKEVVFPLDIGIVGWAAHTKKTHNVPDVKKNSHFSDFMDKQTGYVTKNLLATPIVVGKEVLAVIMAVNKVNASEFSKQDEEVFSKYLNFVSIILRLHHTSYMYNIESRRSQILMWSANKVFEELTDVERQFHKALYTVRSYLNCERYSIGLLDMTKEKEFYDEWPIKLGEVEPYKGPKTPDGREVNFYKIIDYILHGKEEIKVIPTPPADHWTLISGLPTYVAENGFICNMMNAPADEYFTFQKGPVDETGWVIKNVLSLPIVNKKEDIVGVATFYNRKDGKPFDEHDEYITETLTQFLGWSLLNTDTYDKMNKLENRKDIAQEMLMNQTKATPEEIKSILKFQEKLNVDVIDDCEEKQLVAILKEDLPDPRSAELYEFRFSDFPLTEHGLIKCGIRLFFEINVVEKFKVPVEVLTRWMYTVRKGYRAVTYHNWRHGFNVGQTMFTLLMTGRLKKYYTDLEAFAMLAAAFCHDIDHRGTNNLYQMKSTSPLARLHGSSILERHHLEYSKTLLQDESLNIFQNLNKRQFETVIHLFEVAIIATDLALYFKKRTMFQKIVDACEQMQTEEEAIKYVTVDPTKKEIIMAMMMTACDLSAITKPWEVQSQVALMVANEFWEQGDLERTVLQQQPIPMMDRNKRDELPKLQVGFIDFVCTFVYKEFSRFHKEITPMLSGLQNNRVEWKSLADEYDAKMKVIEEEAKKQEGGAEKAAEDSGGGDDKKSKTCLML
# cGMP-inhibited 3',5'-cyclic phosphodiesterase 3A, sequence (Q14432 whole entry): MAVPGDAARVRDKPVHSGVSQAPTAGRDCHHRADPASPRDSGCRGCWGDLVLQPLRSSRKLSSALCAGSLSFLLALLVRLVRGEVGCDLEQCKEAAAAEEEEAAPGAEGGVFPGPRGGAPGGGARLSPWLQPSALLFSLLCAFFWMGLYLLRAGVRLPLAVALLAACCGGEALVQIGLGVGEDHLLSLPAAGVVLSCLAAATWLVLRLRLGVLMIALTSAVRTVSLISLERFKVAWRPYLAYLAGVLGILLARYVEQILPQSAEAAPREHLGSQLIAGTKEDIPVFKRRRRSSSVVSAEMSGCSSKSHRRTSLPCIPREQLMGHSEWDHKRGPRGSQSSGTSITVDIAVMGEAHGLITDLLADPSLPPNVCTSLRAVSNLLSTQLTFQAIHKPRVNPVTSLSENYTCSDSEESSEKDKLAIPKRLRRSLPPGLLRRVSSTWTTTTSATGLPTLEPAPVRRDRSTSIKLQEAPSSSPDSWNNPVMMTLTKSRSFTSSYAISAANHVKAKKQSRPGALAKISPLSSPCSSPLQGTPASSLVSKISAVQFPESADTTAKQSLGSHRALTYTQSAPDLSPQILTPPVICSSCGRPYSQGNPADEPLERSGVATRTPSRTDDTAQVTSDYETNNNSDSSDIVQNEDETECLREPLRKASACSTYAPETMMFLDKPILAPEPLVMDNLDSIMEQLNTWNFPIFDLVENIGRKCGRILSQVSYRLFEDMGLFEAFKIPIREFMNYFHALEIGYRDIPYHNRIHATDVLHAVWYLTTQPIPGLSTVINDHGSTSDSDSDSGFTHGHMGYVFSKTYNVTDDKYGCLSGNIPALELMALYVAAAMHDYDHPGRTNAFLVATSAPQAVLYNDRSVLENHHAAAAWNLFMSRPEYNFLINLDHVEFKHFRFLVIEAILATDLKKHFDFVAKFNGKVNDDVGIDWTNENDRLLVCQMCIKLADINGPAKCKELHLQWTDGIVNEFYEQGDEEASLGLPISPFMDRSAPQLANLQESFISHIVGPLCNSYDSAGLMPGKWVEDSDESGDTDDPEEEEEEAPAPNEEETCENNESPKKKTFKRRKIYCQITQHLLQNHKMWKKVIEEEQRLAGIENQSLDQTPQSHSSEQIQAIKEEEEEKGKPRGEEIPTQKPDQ
smiles,measurement,setting,value
COc1c(F)cc(C2CC(C(C)(C)C)=NN2c2ccc(C(=O)N3CCN(C)CC3)cc2)cc1F (configuration not stated),half-life,[1],2.33 h
same,inhibition,[2],50%
same,pIC50,[3],< 5.00
same,inhibition,[4],Active
same,fraction unbound,[5],0.02
same,pIC50,[6],< 5.00
same,pIC50,[7],< 5.00
same,CL/F,[8],3.09 mL/min
same,AUC(0-t),[9],14100 ng·h/mL
same,AUC(0-inf),[10],16200 ng·h/mL
same,Activity,[11],< 5%
same,pIC50,[12],9.00
